Screening data from PubChem.
NadD block – blocks S. aureus nicotinate mononucleotide adenylyltransferase; purified NadD enzyme, colorimetric absorbance read-out; inhibition, % at 20 µM; 360,000 compounds, 0.78% hits; AID 602399; in the data active = inhibition above about 26%
TbMetRS inhib – Trypanosoma brucei MetRS inhibition | purified T. brucei MetRS, ATP depletion, Kinase-Glo luminescence | inhibition, % at 11.9 µM | 360,000 compounds, 0.4% hits;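 active = inhibition above a per-plate cutoff of the control wells' mean inhibition plus 3 SD, cut at about 5.5% in these data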
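Measured by: Kinase-Glo luciferase luminescence reporting remaining unconsumed ATP. Material: purified T. brucei MetRS enzyme. Doses: 11.9 µM compound single dose, 0.9% DMSO. Medium: HEPES buffer containing pyrophosphatase, BSA, spermine, DTT. Times: 15 min preincubation, 2 h reaction, all 25 °C. Reagent: methionine, ATP and bulk E. coli tRNA.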
DSG3 Ab inh – human desmoglein-3 autoantibody binding inhibition. DSG3-coupled beads, scFv-anti-DSG3-GFP binding, flow cytometry; hits give low values. binding (percent of control), % at 10 µM. P32926. 310,000 compounds, 0.48% hits;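 active = binding more than 3 SD below its plate's average and above zero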;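 note: hits lower antibody fragment binding to DSG3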
Target sequence (P32926 whole entry, looked up, the tested form may be a part): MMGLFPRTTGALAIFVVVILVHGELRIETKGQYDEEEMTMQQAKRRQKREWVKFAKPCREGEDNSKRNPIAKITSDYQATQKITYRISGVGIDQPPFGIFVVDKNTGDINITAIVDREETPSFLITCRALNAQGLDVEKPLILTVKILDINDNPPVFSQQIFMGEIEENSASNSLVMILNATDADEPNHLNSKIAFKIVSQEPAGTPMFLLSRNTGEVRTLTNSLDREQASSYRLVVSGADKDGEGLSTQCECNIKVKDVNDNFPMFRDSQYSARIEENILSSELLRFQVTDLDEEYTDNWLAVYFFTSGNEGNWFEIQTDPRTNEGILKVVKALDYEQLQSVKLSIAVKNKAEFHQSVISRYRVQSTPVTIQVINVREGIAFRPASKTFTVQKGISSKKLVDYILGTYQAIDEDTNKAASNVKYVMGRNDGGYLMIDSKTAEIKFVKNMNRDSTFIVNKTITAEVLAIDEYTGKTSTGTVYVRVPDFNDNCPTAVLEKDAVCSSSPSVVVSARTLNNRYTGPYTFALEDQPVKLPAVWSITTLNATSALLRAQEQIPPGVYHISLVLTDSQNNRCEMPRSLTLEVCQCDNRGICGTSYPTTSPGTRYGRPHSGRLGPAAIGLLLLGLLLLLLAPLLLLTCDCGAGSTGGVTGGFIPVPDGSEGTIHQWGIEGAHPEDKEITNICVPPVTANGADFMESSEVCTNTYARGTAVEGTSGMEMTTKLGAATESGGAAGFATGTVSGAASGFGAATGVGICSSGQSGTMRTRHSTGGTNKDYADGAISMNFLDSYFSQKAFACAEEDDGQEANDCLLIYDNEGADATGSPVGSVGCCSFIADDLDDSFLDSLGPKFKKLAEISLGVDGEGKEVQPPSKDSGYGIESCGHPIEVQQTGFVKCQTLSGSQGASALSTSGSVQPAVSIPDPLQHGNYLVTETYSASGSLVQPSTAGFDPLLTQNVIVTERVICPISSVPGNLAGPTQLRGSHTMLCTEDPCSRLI
Rce1 inh – blocks yeast Ras-converting enzyme; calls only; 290,000 compounds, 0.27% hits; yeast membranes, quenched prenylated peptide cleavage fluorescence;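 active = fall in fluorescence gain of 50% or more versus controls, with final raw signal at or below 3038400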
core dimer inh – HCV core protein dimerization inhibition | 300,000 compounds, 0.33% hits | TR-FRET GST/Flag-core106 dimerization, 1536-well | inhibition, % at 5 µM;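 active = inhibition above the mean of all tested compounds plus 3 SD, set per screening campaign, cut at about 45% in these data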
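Assay system: tagged HCV core106 pair (GST and Flag); medium: KF-containing HEPES buffer, pH 7.45, DTT, CHAPS, BSA; also added: Eu donor and XL665 acceptor anti-tag antibodies; dosing: 5 µM single dose; timing: compound-protein-antibody incubation 4 h at 22.5 °C; signal: TR-FRET 671 and 617 nm emission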
Each line names hits and unclear results; the compound was inactive in the other large screens. Hits are enriched below; roughly 1.9% of the tested compounds scored in any of these assays.

Fc1ccc(Nc2nc(-c3ccncc3)nc3ccccc23)cc1	DSG3 Ab inh 85
Cc1cc(C)c(NC(=O)CSc2nc3ncc(Br)cc3[nH]2)c(C)c1	none
O=C(NN1C(=O)/C(=C/C=C/c2ccco2)SC1=S)c1ccncc1	core dimer inh 47
CC(C)(C)C(=O)Nc1nnc(Cc2ccccc2)s1	none
Cc1ccc(C2C(C#N)=C(N)Oc3c2sc2ccccc32)o1 (configuration not stated)	core dimer inh 80 (no result: NadD block, TbMetRS inhib, DSG3 Ab inh)
COc1cc2ccccc2cc1C(=O)N/N=C/c1ccc2c(c1)OCO2	none (no result: core dimer inh)
Cn1cc(Br)c(-c2cccc(N3C(=O)CCCC3=O)c2)n1	none (no result: DSG3 Ab inh)
Oc1c(C=C2N=c3ccccc3=N2)sc(=S)n1-c1ccc(F)cc1	none
CCn1c(COc2cccc(C)c2)nnc1SCC(=O)NC1CCCC1	Rce1 inh active
O=C(NC1CCCCC1)C1CCCN1S(=O)(=O)c1cccc2nsnc12 (configuration not stated)	none (no result: DSG3 Ab inh)
COc1cc(/C=C2/C(=N)N3C(c4ccccc4)=CSC3=NC2=O)ccc1OCC(=O)O	none
O=C(CNC(=S)NC(=O)c1ccccc1Br)c1ccccc1	DSG3 Ab inh 6.1
CCCCNC(=O)N1CCC(CCC(=O)N(C)Cc2ccccc2)CC1	none
CC(c1ccon1)N(C)Cc1cn(Cc2ccccc2)nc1-c1ccc2c(c1)OCO2 (configuration not stated)	none
O=C1c2ccccc2C(=O)N1CCCOCc1c[nH]c(=O)[nH]c1=O	none
O=C(Nc1ccc2c(c1)oc1ccc(S(=O)(=O)N3CCCC3)cc12)C1CC1	DSG3 Ab inh 71
CN(Cc1cc2ccccc2[nH]c1=O)S(=O)(=O)c1ccccc1	none
Cc1cc2c(cc(C(=O)OC(C)C(=O)NCc3ccccc3)n2C)o1 (configuration not stated)	none (no result: Rce1 inh, core dimer inh)
COC(C/C=C/C(=O)[C@H](C)OCc1ccccc1)OC	Rce1 inh active
Cc1ccc(C(NC(=O)N2CCOCC2)C(Cl)Cl)cc1F (configuration not stated)	none
CCOC(=O)c1ccc(-c2nnc(-c3ccc(Cl)cc3Cl)o2)cc1	DSG3 Ab inh 92.9
CCOc1ccc(NC(=O)CSc2nnc(C)n2CC)cc1	DSG3 Ab inh 78
c1nc(NCC2CCCO2)c2[nH]cnc2n1 (configuration not stated)	none
CCn1cc(CNC(=O)NC2CCCCC2)c(C)n1	none
O=C(CN1C(=O)S/C(=C\c2ccc(-c3cc(C(=O)O)ccc3Cl)o2)C1=O)Nc1ccc2c(c1)OCO2	NadD block 53 (no result: DSG3 Ab inh, core dimer inh)
C/C(=N\OCc1nc2ccccc2c(=O)n1/N=C/c1cc([N+](=O)[O-])ccc1O)c1ccccc1	NadD block 32
COC(=O)c1c(-c2ccccc2)csc1N	none
O=c1c(-c2ccc(Cl)cc2)coc2c(CN3CCOCC3)c(O)ccc12	none
CCOc1ccccc1Nc1nc2ccccc2[nH]1	none
Cc1ccc(/C=C2\SC(=S)N(/N=C/c3cc([N+](=O)[O-])ccc3O)C2=O)o1	NadD block 36.8
O=c1c(-c2ccccc2)coc2c(CN3CCCC3)c(O)ccc12	Rce1 inh active
CCOc1ccc(C(=O)NC2CCN(C(=S)Nc3ccccc3C)CC2)cc1	DSG3 Ab inh -5.5
CN(C)CCCN(Cc1cc2cc3c(cc2[nH]c1=O)OCO3)C(=S)Nc1ccccc1	none
COc1ccc(N(CC(=O)NCc2ccco2)C(=O)CCC(=O)Nc2nccs2)cc1	none (no result: Rce1 inh)
COc1cc(-c2nc3n(n2)C(c2cccc(OC)c2OC)C2=C(CCCC2=O)N3)cc(OC)c1OC (configuration not stated)	none
CCC(=O)Nc1nc2ccc(NC(=O)COc3ccccc3)cc2s1	none
O=C(CCC(=O)N(c1ccccc1)C(C(=O)NC1CCCC1)c1ccncc1)Nc1cccnc1 (configuration not stated)	none
O=C(CCCSc1nc2ccccc2[nH]1)NCc1ccccc1F	none (no result: Rce1 inh)
S=C1NC2=C(CCCC2=C2SCCS2)C(c2ccccc2)N1 (configuration not stated)	core dimer inh 46
Cc1ccc(NC(=O)CCC(=O)c2ccccc2)cc1	DSG3 Ab inh 71.0 (no result: Rce1 inh, core dimer inh)
Cc1c(NC(=O)COC(=O)c2cc(-c3ccc(-c4ccccc4)cc3)nc3ccccc23)c(=O)n(-c2ccccc2)n1C	NadD block 49.8, core dimer inh 49.2
Cc1cccc(CCNC(=O)CCS(=O)(=O)c2ccc3nc(C)sc3c2)c1	none
Cc1ccc(NC2=C/C(=N\S(=O)(=O)c3cccs3)c3ccccc3C2=O)c(C)c1	core dimer inh 52
O=C(CSc1n[nH]c(-c2ccccc2)n1)NC1CCCCC1	none (no result: DSG3 Ab inh)
O=C(Nc1ncccn1)c1cc([N+](=O)[O-])cc([N+](=O)[O-])c1	none
Cc1cccc(C(=O)c2c(N)sc3c2CCC(C)C3)c1 (configuration not stated)	none
Cc1ccc(Cn2nnc3c(=O)[nH]c(C4CCN(S(=O)(=O)c5ccc(C)cc5)CC4)nc32)cc1	none
O=C(C1CCN(S(=O)(=O)c2ccc(Br)cc2)CC1)N1CCOCC1	none
Cc1cnc(NC(=O)CSc2nnc(COc3c(C)cccc3C)o2)s1	DSG3 Ab inh 82
COC(=O)c1c(C)oc2ccc(N(C(=O)Oc3ccccc3)S(=O)(=O)c3ccc(Cl)c([N+](=O)[O-])c3)cc12	NadD block 31.2, core dimer inh 64.4
COCCn1c(C)cc(C(=O)COC(=O)c2cc3c(s2)CCC3)c1C	core dimer inh 79
COc1ccc(OCC(=O)NS(=O)(=O)c2ccc(Cl)cc2)cc1	Rce1 inh active
CCOC(=O)c1ccc(NC(=O)C2COc3ccccc3O2)cc1 (configuration not stated)	none
COc1cc(Br)cc(/C=N/NC(=O)Cc2ccc(C(F)(F)F)cc2[N+](=O)[O-])c1O	NadD block 39
CCCCCC1CC(=O)N(Cc2ccccc2)C(=O)N1 (configuration not stated)	none
CCOc1cc(/C=N\NC(=O)c2ccc(C)nc2)ccc1OC(=O)c1ccc(F)cc1	DSG3 Ab inh 65.7
CCCCN(C(=O)c1cccc(N2C(=O)c3ccccc3C2=O)c1)c1c(N)n(CC(C)C)c(=O)[nH]c1=O	none (no result: Rce1 inh, core dimer inh)
CCOc1cc2c(c3c1C(c1ccccc1)N(S(=O)(=O)c1ccc(C)cc1)C3)C(=O)C=CC2=O (configuration not stated)	NadD block 46.1 (no result: DSG3 Ab inh, Rce1 inh, core dimer inh)
O=C(C1CCC(=O)N(C2CC2)C1)N1CCN(c2ccccc2Cl)CC1 (configuration not stated)	Rce1 inh active
O=C(NN1C(=O)/C(=C/C=C/c2ccccc2)SC1=S)c1ccncc1	NadD block 34, core dimer inh 49
Cc1cccc(N2C(=O)c3cccc4c(N5CCCCC5)c([N+](=O)[O-])cc(c34)C2=O)c1C	Rce1 inh active
O=C(NCC(=O)N(CC1CCCO1)C(C(=O)NC1CCCC1)c1ccc(F)cc1)c1ccco1 (configuration not stated)	none
N#CCC1c2ccccc2CCN1C(=O)Nc1ccc(Cl)cc1 (configuration not stated)	none
O=C(CSc1ccc(Cl)cc1)c1ccco1	core dimer inh 49
